# ChEMBL document CHEMBL1145471, “Small molecule regulators of autophagy identified by an image-based high-throughput screen” (Proc Natl Acad Sci U S A, 2007)
# Active and inactive are the calls of the source. The rule behind the calls is not given here.
# Experiments:
# H4 [1] = assay: Increase in long-lived protein degradation in human H4 cells after 24 hrs relative to control; format: functional; set-up: concentration or dose not given beside the values
# H4 [2] = assay: Decrease in FYVE-RFP+ vesicle intensity per cell in human H4 cells after 4 hrs relative to control; format: functional; set-up: concentration or dose not given beside the values
# Procedure, shortened: (§1)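 H4 cells stably expressing FYVE-RFP (H4-FYVE), grown in DMEM with 10% FBS, penicillin/streptomycin and 2 mM L-glutamine at 37°C, 5% CO2, seeded in 96-well plates and exposed to compound. Fixed in 4% paraformaldehyde, nuclei stained with 3 μg/ml DAPI, FYVE-RFP+ vesicles quantified by high-throughput fluorescence microscopy against DMSO control. Triplicate wells, mean ± SD.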
# H4 [3] = assay: Induction of light chain 3-GFP level in human H4 cells at 4.5 uM after 24 hrs by high throughput fluorescence microscopy relative to control; format: functional
# Procedure, shortened: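 H4 cells stably expressing LC3-GFP, grown in DMEM with 10% FBS, penicillin/streptomycin and 2 mM L-glutamine at 37°C, 5% CO2. Cells were seeded in 96-well plates and exposed to library compounds at 3–12 μM for 24 h, then fixed in 4% paraformaldehyde and stained with 3 μg/ml DAPI. LC3-GFP spot number, size and intensity were measured by high-throughput fluorescence microscopy and expressed relative to DMSO. Triplicates, mean ± SD.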
# H4 [4] = assay: Increase in light chain 3-GFP+ autophagosome vesicle area per cell in human H4 cells at 4.5 uM after 24 hrs by high throughput fluorescence microscopy relative to control; format: functional
# Procedure, shortened: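 H4 cells stably expressing LC3-GFP, seeded in 96-well plates and exposed to compound for 24 h; screening concentrations were 3–12 μM, with rapamycin 0.22 μM and bafilomycin A1 0.40 μM. Cells fixed in 4% paraformaldehyde and stained with 3 μg/ml DAPI. Number, size and intensity of LC3-GFP spots measured by high-throughput fluorescence microscopy and expressed as percent of DMSO-treated wells. Rapamycin was the positive control. Triplicate wells, mean ± SD; experiments repeated three times.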
# H4 [5] = assay: Increase in long-lived protein degradation in human H4 cells after 1 hr relative to control; format: functional; set-up: concentration or dose not given beside the values
# H4 [6] = assay: Increase in light chain 3-GFP+ autophagosome vesicle intensity per cell in human H4 cells at 4.5 uM after 24 hrs by high throughput fluorescence microscopy relative to control; format: functional
# Procedure, shortened: (§2)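 H4 cells stably expressing LC3-GFP were grown in DMEM with 10% FBS and 2 mM L-glutamine at 37°C, 5% CO2. They were exposed to each compound for 24 h, with DMSO as negative and rapamycin as positive control. Cells were then fixed in 4% paraformaldehyde and stained with 3 μg/ml DAPI. High-throughput fluorescence imaging scored LC3-GFP spot number, size and intensity, expressed relative to DMSO. Mean ± SD of triplicates; experiments repeated three times.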
# H4 [7] = assay: Increase in light chain 3-GFP+ autophagosome vesicle number per cell in human H4 cells at 4.5 uM after 24 hrs by high throughput fluorescence microscopy relative to control; format: functional; procedure, shortened: as §2
# H4 [8] = assay: Decrease in FYVE-RFP+ vesicle intensity per cell in human H4 cells after 2 hrs relative to control; format: functional; set-up: concentration or dose not given beside the values; procedure, shortened: as §1
# H4 [9] = assay: Increase in long-lived protein degradation in human H4 cells after 4 hrs relative to control; format: functional; set-up: concentration or dose not given beside the values
# H4 [10] = assay: Decrease in FYVE-RFP+ vesicle intensity per cell in human H4 cells after 8 hrs relative to control; format: functional; set-up: concentration or dose not given beside the values; procedure, shortened: as §1
# H4 [11] = assay: Increase in long-lived protein degradation in human H4 cells after 2 hrs relative to control; format: functional; set-up: concentration or dose not given beside the values
# H4 [12] = assay: Induction of light chain 3-GFP level in human H4 cells at 4.9 uM after 24 hrs by high throughput fluorescence microscopy relative to control; format: functional
# Procedure, shortened: (§3)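 H4 cells stably expressing LC3-GFP, kept in DMEM/10% FBS at 37°C, 5% CO2, were seeded in 96-well plates and exposed to compound for 24 h. Cells were then fixed in 4% paraformaldehyde and stained with 3 μg/ml DAPI. Automated fluorescence microscopy scored the number, size and intensity of LC3-GFP spots. Values are percent of DMSO wells, in triplicate, mean ± SD. Rapamycin served as positive control.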
# H4 [13] = assay: Effect on FYVE-RFP+ vesicle intensity per cell in human H4 cells after 4 hrs relative to control; format: functional; set-up: concentration or dose not given beside the values; procedure, shortened: as §1
# [14] = target: T1, Serine/threonine-protein kinase mTOR (Homo sapiens, UniProt P42345); assay: Effect on mTOR phosphorylation in human H4 cells at 4.9 uM after 4 hrs; format: cell-based
# Procedure, shortened: (§4)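 H4 cells treated with compound for 4 h; lysates analysed by Western blot using anti-phospho/non-phospho mTOR antibody, with actin as loading control; rapamycin used for comparison. Cells grown in DMEM with 10% FBS, penicillin/streptomycin, 2 mM L-glutamine at 37°C, 5% CO2.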
# H4 [15] = assay: Induction of light chain 3-GFP level in human H4 cells at 5.0 uM after 24 hrs by high throughput fluorescence microscopy relative to control; format: functional; procedure, shortened: as §3
# H4 [16] = assay: Increase in light chain 3-GFP+ autophagosome vesicle number per cell in human H4 cells at 4.9 uM after 24 hrs by high throughput fluorescence microscopy relative to control; format: functional; procedure, shortened: as §3
# H4 [17] = assay: Effect on FYVE-RFP+ vesicle intensity per cell in human H4 cells after 8 hrs relative to control; format: functional; set-up: concentration or dose not given beside the values; procedure, shortened: as §1
# H4 [18] = assay: Effect on FYVE-RFP+ vesicle intensity per cell in human H4 cells after 2 hrs relative to control; format: functional; set-up: concentration or dose not given beside the values; procedure, shortened: as §1
# H4 [19] = assay: Increase in light chain 3-GFP+ autophagosome vesicle intensity per cell in human H4 cells at 4.9 uM after 24 hrs by high throughput fluorescence microscopy relative to control; format: functional
# Procedure, shortened: (§5)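 H4 cells stably expressing LC3-GFP, seeded in 96-well plates and exposed to compound for 24 h; fixed in 4% paraformaldehyde, nuclei stained with 3 μg/ml DAPI. Automated fluorescence microscopy scored number, size and intensity of LC3-GFP spots; values expressed relative to DMSO-treated wells, rapamycin positive control. Triplicate wells, mean ± SD; experiments repeated three times.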
# H4 [20] = assay: Reduction of poly(Q) level in human H4 cells expressing EGFP-Q79-HA after 24 hrs; format: functional, cell-based
# Procedure, shortened: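 H4 cells were transiently transfected with an EGFP-Q79-HA expression vector. The medium was replaced 6 h after transfection and compounds were added. Poly(Q) was detected with anti-HA antibody.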
# H4 [21] = assay: Increase in ratio of light chain 3 subunit 2 to light chain 3 subunit 1 in human H4 cells at 4.9 uM after 4 hrs by Western blot; format: functional, cell-based
# Procedure, shortened: (§6)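 H4 cells were exposed to compound for 4 h, then lysed. Lysates were blotted with anti-LC3 antibody, with actin as loading control, and the LC3II/LC3I band ratio was taken.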
# [22] = target: T1, Serine/threonine-protein kinase mTOR; assay: Effect on mTOR phosphorylation in human H4 cells at 5.4 uM after 4 hrs; format: cell-based; procedure, shortened: as §4
# H4 [23] = assay: Increase in light chain 3-GFP+ autophagosome vesicle number per cell in human H4 cells at 5.4 uM after 24 hrs by high throughput fluorescence microscopy relative to control; format: functional; procedure, shortened: as §3
# H4 [24] = assay: Increase in light chain 3-GFP+ autophagosome vesicle intensity per cell in human H4 cells at 5.4 uM after 24 hrs by high throughput fluorescence microscopy relative to control; format: functional; procedure, shortened: as §5
# H4 [25] = assay: Increase in light chain 3-GFP+ autophagosome vesicle area per cell in human H4 cells at 5.4 uM after 24 hrs by high throughput fluorescence microscopy relative to control; format: functional; procedure, shortened: as §5
# H4 [26] = assay: Induction of light chain 3-GFP level in human H4 cells at 5.4 uM after 24 hrs by high throughput fluorescence microscopy relative to control; format: functional; procedure, shortened: as §3
# H4 [27] = assay: Increase in ratio of light chain 3 subunit 2 to light chain 3 subunit 1 in human H4 cells at 5.4 uM after 4 hrs by Western blot; format: functional, cell-based; procedure, shortened: as §6
SMILES,Activity (H4 [1]) [%],Activity (H4 [5]) [%],Activity (H4 [9]) [%],Activity (H4 [11]) [%],Activity (H4 [13]) [%],Activity (H4 [17]) [%],Activity (H4 [18]) [%],Activity (H4 [20]),further results
COC1=C2C[C@@H](C)C[C@H](OC)[C@H](O)[C@@H](C)/C=C(\C)[C@H](OC(N)=O)[C@@H](OC)/C=C\C=C(/C)C(=O)NC(=CC1=O)C2=O [GELDANAMYCIN],72.93,87.25,87.795,74.67,,,,,Activity (H4 [2]): 41.33%; Activity (H4 [3]): 81.41%; Activity (H4 [4]): 398.91%; Activity (H4 [6]): 546.8%; Activity (H4 [7]): 313.52%; Activity (H4 [8]): 35.18%; Activity (H4 [10]): 39.26%
CN(C)C(=O)C(CCN1CCC(O)(c2ccc(Cl)cc2)CC1)(c1ccccc1)c1ccccc1 [LOPERAMIDE],139.19,78.7,125.21,122.1,123.62,95.7,115.39,Dose-dependent effect,Activity (H4 [12]): 126.76%; Activity [14]: inactive; Activity (H4 [15]): 339.4%; Activity (H4 [16]): 235.49%; Activity (H4 [19]): 666.5%; Activity (H4 [21]): Active
O=c1[nH]c2ccccc2n1C1CCN(CCCC(c2ccc(F)cc2)c2ccc(F)cc2)CC1 [PIMOZIDE],162.47,129.13,152.01,155.8,103.96,73.64,94.42,Dose-dependent effect,Activity [22]: inactive; Activity (H4 [23]): 218.96%; Activity (H4 [24]): 447.75%; Activity (H4 [25]): 290.43%; Activity (H4 [26]): 127.14%; Activity (H4 [27]): Active
